Experimental data gathered from unrelated publications.
Each line is one published result; the experiments were not run side by side.
CNR2: Cannabinoid receptor 2 (CNR2, Homo sapiens, UniProt P34972)
CASR: Extracellular calcium-sensing receptor (CASR, Homo sapiens, UniProt P41180)
F10: Coagulation factor X (F10, Homo sapiens, UniProt P00742)

Structure (SMILES)	target	observed	action	method	notes	measurement	result
CNC(C)Cc1ccc2c(c1)OCO2 (stereo not shown)	Solute carrier family 22 member 2 (SLC22A2, Homo sapiens, UniProt O15244)	transporter uptake	inhibitor			Ki	1900 nM
CCCCCc1cc(O)c2c(c1)OC(C)(C)[C@@H]1CC[C@@H](C)C=C21	CNR2	ligand displacement		radioligand	cell membranes	Ki	28 nM
CC(NCc1cccc(-n2cccn2)c1)c1csc2ccccc12 (stereo not shown)	CASR	G protein activation	agonist	BRET		EC50	444 nM
CC(C)C[C@@H]1NC(=O)[C@H](C(C)(C)C)NC(=O)[C@H](Cc2ccc(O)cc2)NC(=O)[C@@H]2CCCN2C(=O)[C@H](CCCCN)NC(=O)[C@H](CCCNC(=N)N)NC1=O	Neurotensin receptor type 1 (Ntsr1, Rattus norvegicus, UniProt P20789)	ligand displacement		flow cytometry		Ki	> 100000 nM
CC(=O)N[C@H]1Cc2ccc(cc2)OCCCC[C@@H](C(=O)N[C@@H](CCCNC(=N)N)C(=O)c2nc3ccccc3s2)NC(=O)[C@H](CC(C)C)NC1=O	F10	enzyme activity	inhibitor	absorbance	with preincubation	IC50	2.65 µM
C[C@@H](NCCCc1cccc(C(F)(F)F)c1)c1cccc2ccccc12	CASR	G protein activation	agonist	BRET		EC50	71 nM
CCC(CC)(NC(=O)c1ccc(C2CC2)c(Cc2ccc(F)cc2)n1)C(=O)NCCOCCOCCNC(=O)c1ccc2c(c1)C1(OC2=O)c2ccc(N(C)C)cc2[Si](C)(C)c2cc(N(C)C)ccc21	CNR2	ligand displacement		radioligand	cell membranes	Ki	676 nM
CC(=O)N[C@H]1C/C=C/COc2ccc(cc2)C[C@@H](C(=O)N[C@@H](CCCNC(=N)N)C(=O)c2nc3ccccc3s2)NC(=O)[C@H](CC(C)C)NC1=O	F10	enzyme activity	inhibitor	absorbance	with preincubation	IC50	8.81 µM
CNC(=O)c1ccc(-c2cnn3ccc(C(=O)N(C)c4ccc(Cl)c(C(=O)O)c4)cc23)cc1	Histamine H3 receptor (HRH3, Homo sapiens, UniProt Q9Y5N1)	cell-free assay				IC50	> 30 µM
C=C1CC/C=C(\C)CC[C@@H]2[C@@H]1CC2(C)C	CNR2	ligand displacement		radioligand	cell membranes	Ki	> 10000 nM
